From ChEMBL document CHEMBL1137744, “Parallel synthesis, molecular modelling and further structure-activity relationship studies of new acylthiocarbamates as potent non-nucleoside HIV-1 reverse transcriptase inhibitors” (Eur J Med Chem, 2009)
Activity calls are given as the source filed them. The rule behind the calls is not given here.

Assays:
[1] = test system: Human immunodeficiency virus 1; test: Antiviral activity against HIV1 3B infected in human MT4 cells assessed as inhibition of virus-induced cytopathogenicity by MTT assay; format: functional, organism-based; details: Human immunodeficiency virus 1, 3B
Method in brief: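 MT-4 cells infected with HIV-1 and read by MTT viability. EC50 is the concentration giving 50% protection of cells from virus-induced cytopathogenicity. Values are means of three separate experiments, with variation among triplicate samples under 10%.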

[2] = Selectivity index, ratio of CC50 for human MT4 cells to EC50 for HIV1 3B; format: toxicity, cell-based; details: read-out: Ratio CC50/EC50
Method in brief: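 Computed as CC50/EC50. Both come from MTT readings in MT-4 cells: CC50 is 50% viability loss in mock-infected cells, and EC50 is 50% protection from HIV-1-induced cytopathogenicity. Each is the mean of three experiments.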

[3] = Cytotoxicity against human MT4 cells by MTT assay; format: cell-based
Method in brief: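 Uninfected (mock-infected) MT-4 cells were exposed to compound and viability was read by MTT. CC50 is the concentration cutting viability by 50%. Values are means of three separate experiments, with triplicate samples varying by less than 10%.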

[4] = test system: Human immunodeficiency virus 1; test: Antiviral activity against HIV1 3B expressing reverse transcriptase Y181C mutant infected in human MT4 cells assessed as inhibition of virus-induced cytopathogenicity by MTT assay; format: functional, organism-based; details: Human immunodeficiency virus 1, 3B
Method in brief: (§1)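 MT-4 cells infected with HIV-1 carrying the Y181C RT mutation, alongside wild-type virus. EC50 is the concentration giving 50% protection from virus-induced cytopathogenicity, read by MTT. Values are means of three separate experiments run in triplicate. The ratio is EC50(Y181C)/EC50(wt).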

[5] = test system: Human immunodeficiency virus 1; test: Antiviral activity against HIV1 3B expressing reverse transcriptase K103N/Y181C double mutant infected in human MT4 cells assessed as inhibition of virus-induced cytopathogenicity by MTT assay; format: functional, organism-based
[6] = test system: Human immunodeficiency virus 1; test: Ratio of EC50 for HIV1 3B expressing reverse transcriptase Y181C mutant to EC50 for HIV1 3B; format: functional; method in brief: as §1

Compound	EC50 [1]	selectivity ratio [2]	CC50 [3]	EC50 [4]	Activity [5]	Ratio EC50 [6]
Cc1ccc2c(c1)C(=O)N(CCOC(=S)N(C(=O)c1cccc([N+](=O)[O-])c1)c1ccc(Cl)cc1)C2=O	0.05 µM	> 2000	> 100 µM			
Cc1ccc(N(C(=O)c2ccc([N+](=O)[O-])cc2Cl)C(=S)OCCN2C(=O)c3ccccc3C2=O)cc1	0.09 µM	189	17 µM			
CCCCCOc1ccc(C(=O)N(C(=S)OCCN2C(=O)c3ccccc3C2=O)c2ccc(F)cc2)cc1	8.5 µM	> 11.8	> 100 µM			
Cc1ccc(C(=O)N(C(=S)OCCN2C(=O)c3ccccc3C2=O)c2ccc(C)cc2)cc1	0.02 µM	4150	83 µM			
O=C1c2ccccc2C(=O)N1CCOC(=S)N(C(=O)c1ccco1)c1ccc(Cl)cc1Cl	2.6 µM	> 38	> 100 µM			
O=C1c2ccccc2C(=O)N1CCOC(=S)N(C(=O)c1ccccc1)c1ccccc1	0.4 µM					
O=C1c2ccccc2C(=O)N1CCOC(=S)N(C(=O)c1ccco1)c1cccc(Cl)c1Cl	> 100 µM		100 µM			
Cc1ccc(N(C(=O)c2cc(F)ccc2F)C(=S)OCCN2C(=O)c3ccccc3C2=O)cc1	0.04 µM	1550	62 µM			
O=C1c2ccccc2C(=O)N1CCOC(=S)N(C(=O)c1ccc(Cl)cc1Cl)c1ccc(Cl)cc1	0.03 µM	600	18 µM			
O=C1c2ccccc2C(=O)N1CCOC(=S)N(C(=O)c1ccco1)c1ccc(Cl)cc1	0.007 µM					
O=C1c2ccccc2C(=O)N1CCOC(=S)N(C(=O)c1cc(F)cc(F)c1)c1ccc(Cl)cc1	0.007 µM	8430	59 µM			
Cc1ccc(N(C(=O)c2ccc(Cl)cc2Cl)C(=S)OCCN2C(=O)c3ccccc3C2=O)cc1	0.3 µM	163	49 µM			
Cc1ccc(N(C(=O)c2cccc([N+](=O)[O-])c2)C(=S)OCCN2C(=O)c3ccccc3C2=O)cc1	0.02 µM	5000	100 µM			
Cc1ccc(N(C(=O)c2c(F)cccc2F)C(=S)OCCN2C(=O)c3ccccc3C2=O)cc1	1 µM	65	65 µM			
O=C1c2ccccc2C(=O)N1CCOC(=S)N(C(=O)c1ccc(Cl)nc1)c1ccc(Cl)cc1	0.006 µM					
Cc1ccc(N(C(=O)c2ccc(Br)c(C)c2)C(=S)OCCN2C(=O)c3ccccc3C2=O)cc1	0.05 µM	> 2000	> 100 µM			
Cc1ccc(N(C(=O)c2c(Cl)cccc2Cl)C(=S)OCCN2C(=O)c3ccccc3C2=O)cc1	9 µM	2.4	22 µM			
O=C1c2ccccc2C(=O)N1CCOC(=S)N(C(=O)c1cccc([N+](=O)[O-])c1)c1ccc(Cl)cc1	0.0015 µM	12000	18 µM			
O=C1c2ccccc2C(=O)N1CCOC(=S)N(C(=O)c1ccccc1)c1ccc(Cl)cc1	0.1 µM					
COc1cccc(OC)c1C(=O)N(C(=S)OCCN1C(=O)c2ccccc2C1=O)c1ccc(Cl)cc1	0.4 µM	172	69 µM			
O=C1c2ccccc2C(=O)N1CCOC(=S)N(C(=O)c1cc([N+](=O)[O-])ccc1Cl)c1ccc(Cl)cc1	0.07 µM	643	45 µM			
Cc1ccc(N(C(=O)c2cccc(Cl)c2Cl)C(=S)OCCN2C(=O)c3ccccc3C2=O)cc1	0.2 µM	175	35 µM			
O=C1c2ccccc2C(=O)N1CCOC(=S)N(C(=O)c1cccs1)c1ccc(Cl)cc1	0.008 µM					
CC(CN1C(=O)c2ccccc2C1=O)OC(=S)N(C(=O)c1cccc([N+](=O)[O-])c1)c1ccc(Cl)cc1 (racemic)	0.7 µM	44.3	31 µM			
O=C1c2ccccc2C(=O)N1CCOC(=S)N(C(=O)c1ccccc1[N+](=O)[O-])c1ccc(Cl)cc1	0.07 µM	300	21 µM			
O=C1c2ccccc2C(=O)N1COC(=S)N(C(=O)c1cccc([N+](=O)[O-])c1)c1ccc(Cl)cc1	> 100 µM		> 100 µM			
O=C1c2ccccc2C(=O)N1CCOC(=S)N(C(=O)c1ccc(Cl)cc1)c1ccc(Cl)cc1	0.025 µM					
O=C1c2ccccc2C(=O)N1CCOC(=S)N(C(=O)c1cccc([N+](=O)[O-])c1)c1c(Cl)cccc1Cl	17 µM	3.4	58 µM			

Compound	EC50 [1]	selectivity ratio [2]	CC50 [3]	EC50 [4]	Activity [5]	Ratio EC50 [6]
O=C1c2ccccc2C(=O)N1CCCOC(=S)N(C(=O)c1cccc([N+](=O)[O-])c1)c1ccc(Cl)cc1	29 µM	1.8	53 µM			
O=C1c2ccccc2C(=O)N1CCOC(=S)N(C(=O)c1ccco1)c1cc(Cl)cc(Cl)c1	> 100 µM		> 100 µM			
Cc1ccc(N(C(=O)c2ccc(Cl)c([N+](=O)[O-])c2)C(=S)OCCN2C(=O)c3ccccc3C2=O)cc1	0.06 µM	783	47 µM			
O=C1c2ccccc2C(=O)N1CCOC(=S)N(C(=O)c1ccc(C(F)(F)F)cc1)c1ccc(Cl)cc1	0.005 µM	2000	10 µM			
O=C1c2ccccc2C(=O)N1CCOC(=S)N(C(=O)c1cccc([N+](=O)[O-])c1)c1c(Cl)cc(Cl)cc1Cl	> 20 µM		20 µM			
O=C1c2ccccc2C(=O)N1CCOC(=S)N(C(=O)c1cccnc1Cl)c1ccc(Cl)cc1	0.005 µM					
COc1cccc(OC)c1C(=O)N(C(=S)OCCN1C(=O)c2ccccc2C1=O)c1ccc(C)cc1	22 µM	1.6	36 µM			
Cc1ccc(N(C(=O)c2ccc(Cl)c(Cl)c2)C(=S)OCCN2C(=O)c3ccccc3C2=O)cc1	0.05 µM	340	17 µM			
O=C1c2ccccc2C(=O)N1CCOC(=S)N(C(=O)c1ccc([N+](=O)[O-])cc1Cl)c1ccc(Cl)cc1	0.008 µM	2380	19 µM			
Cc1ccccc1C(=O)N(C(=S)OCCN1C(=O)c2ccccc2C1=O)c1ccc(Cl)cc1	0.04 µM	525	21 µM			
O=C1Nc2ccc(Cl)cc2[C@@](C#CC2CC2)(C(F)(F)F)O1 [EFAVIRENZ]				0.01 µM	inactive	
Cc1ccc(N(C(=O)c2ccc(F)cc2F)C(=S)OCCN2C(=O)c3ccccc3C2=O)cc1	0.03 µM	667	20 µM			
O=C1c2ccccc2C(=O)N1CCOC(=S)N(C(=O)c1ccc(Cl)c(Cl)c1)c1ccccc1	0.5 µM	104	52 µM			
Cc1ccc(N(C(=O)c2cc(F)cc(F)c2)C(=S)OCCN2C(=O)c3ccccc3C2=O)cc1	0.05 µM	1080	54 µM			
Cc1ccc(N(C(=O)c2ccccc2C)C(=S)OCCN2C(=O)c3ccccc3C2=O)cc1	0.2 µM	> 500	> 100 µM			
Cc1ccc2c(c1)C(=O)N(CCOC(=S)N(C(=O)c1cccs1)c1ccc(Cl)cc1)C2=O	0.02 µM	> 5000	> 100 µM			
O=C1c2ccccc2C(=O)N1CCOC(=S)N(C(=O)c1c(F)cccc1F)c1ccc(Cl)cc1	0.02 µM	1950	39 µM			
O=C1c2ccccc2C(=O)N1CCOC(=S)N(C(=O)c1ccco1)c1ccc(Cl)c(Cl)c1	0.69 µM	145	100 µM			
O=C1c2ccccc2C(=O)N1CCOC(=S)N(C(=O)c1c(Cl)cccc1Cl)c1ccc(Cl)cc1	5.6 µM	3.6	20 µM			
O=C1c2ccccc2C(=O)N1CCOC(=S)N(C(=O)c1ccc(Cl)c([N+](=O)[O-])c1)c1ccccc1	0.35 µM	146	51 µM			
O=C1c2ccccc2C(=O)N1CCOC(=S)N(C(=O)c1ccc(Br)cc1)c1ccc(Br)cc1	0.035 µM	2090	73 µM			
O=C1c2ccccc2C(=O)N1CCOC(=S)N(C(=O)c1ccc(Cl)c(Cl)c1)c1ccc(Cl)cc1	0.009 µM	3890	35 µM			
O=C1c2ccccc2C(=O)N1CCOC(=S)N(C(=O)c1cccc2ccccc12)c1ccc(Cl)cc1	0.03 µM	200	6 µM			
Cc1ccc(N(C(=O)c2ccc([N+](=O)[O-])cc2)C(=S)OCCN2C(=O)c3ccccc3C2=O)cc1	0.03 µM	1930	58 µM			
Cc1ccc(N(C(=O)c2ccccc2[N+](=O)[O-])C(=S)OCCN2C(=O)c3ccccc3C2=O)cc1	0.4 µM	250	100 µM			
Cc1ccc(N(C(=O)c2cccc(C)c2)C(=S)OCCN2C(=O)c3ccccc3C2=O)cc1	0.04 µM	> 2500	> 100 µM			
S=C(NCCc1ccccn1)Nc1ccc(Br)cn1 [TROVIRDINE]		3000		1.2 µM	inactive	60
